Calls of active or inactive are those of the source. The calls are words filed in the database; no cut-off is given here.

Experiment [1] has as its system Influenza A virus (A/Puerto Rico/8/1934(H1N1)). Put plainly: Antiviral activity against Influenza A virus (A/PR/8/34 (H1N1)(NA-H274Y)) infected in MDCK cells assessed as reduction in virus-induced cytopathic effect after 48 hrs by microscopic analysis. The experiment is classed as functional, organism-based. The method in brief: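 MDCK monolayers (5×10^4 cells/well, grown 24 h) were rinsed twice, infected with 100 TCID50 virus for 2 h at 37 °C in 5% CO2, and the inoculum was removed. Two-fold serial compound dilutions in DMEM with 1.5 µg/mL trypsin were added and incubated 48 h at 34 °C. CPE percentage was scored by microscope and EC50 fitted by non-linear regression.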

In experiment [2] the test system is Matrix protein 2 (Influenza A virus (A/Udorn/307/1972(H3N2))), P0DOF8 [S31N]. Put plainly: Inhibition of Influenza A virus AM2 S31N mutant expressed in Xenopus laevis frog oocytes assessed as maximum reduction in channel current at 100 uM at pH 5.5 after 2 mins by TEVC assay. The experiment is classed as cell-based. The method in brief:
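Xenopus laevis oocytes were microinjected with RNA expressing A/M2 S31N. Compound was applied for 2 min at pH 5.5 and the percentage inhibition of M2 current was recorded by two-electrode voltage clamp. Each measurement was repeated twice with different cells.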

With `CCOC(=O)C1=C[C@@H](OC(CC)CC)[C@H](NC(C)=O)[C@@H](N)C1` [OSELTAMIVIR], the concentration giving a half-maximal response (EC50) in experiment [1] was more than 10 µM.

Consider `NC12CC3CC(CC(C3)C1)C2` [AMANTADINE], for which the EC50 in experiment [1] is more than 100 µM. For `C[C@@H]1C2CC(C[C@H]1NCc1sccc1C1CC1)C2(C)C` (single isomer, unassigned), in experiment [1], the EC50 is 6.85 µM. The inhibition entry in experiment [2] is “inactive”.
